Screens (PubChem BioAssay)
Dynein transport – dynein cargo transport inhibition | hit rate 0.47% among 220,000 | AID 1381 | z-score, hits read low | 3617.4 mouse cells, GR-EGFP nuclear translocation imaging; test concentration mostly 20 µM; stimulated with dexamethasone, 1 µM; hits give low values;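 active = plate z-score of nuclear minus cytoplasmic receptor signal below a set negative limit, without overly bright fluorescence or cell loss, cut at about -3.5 in these data, passing the limit was not always enough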;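 also: z-score of nuclear minus cytoplasmic ring GR-EGFP intensity difference per well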
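Buffer or medium: Induction medium lacking tetracycline, stripped serum | Also added: Dexamethasone agonist, 1.0 µM final, for 30 min | Timing: 48 h induction, 1 h compound, 30 min dex at 37 °C | Detection: Formaldehyde fixation, Hoechst nuclear stain, 10x automated fluorescence imaging | Measure: Nuclear versus cytoplasmic GR-EGFP signal, averaged per well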
MT stabilize HCS – stabilizes microtubules in HeLa cells; HeLa tubulin immunostaining HCS, 24 h; share of cells brighter than vehicle mean+2SD; % tubulin-high responders, % at 10 µM; hit rate 0.83% among 200,000; AID 2205;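 active = plate Z-score above 3 for both tubulin-high and condensed-nucleus cell shares, with cell loss under 80%, at 10 µM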;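 also: anti alpha tubulin signal scored within the nucleus-defined area of each cell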
L major viab – Leishmania major promastigote growth inhibition; inhibition, % at 10 µM; hit rate 9% among 200,000; Leishmania major promastigotes, resazurin fluorescence viability; AID 1063; in the data active = inhibition above about 50%;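 also: promastigotes grown with compound for 44 hours at 28 °C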
Autophagy HCS – autophagy modulation, high-content screen; hit rate 0.98% among 190,000; calls only at 10 µM (by protocol); MEF GFP-LC3 puncta imaging; test concentration mostly 10 µM;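 active = percentage of spot-positive cells more than 3 SD above its plate mean, without a fluorescence outlier flag or 80% toxicity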;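 also: spot-positive cell cutoff set from DMSO-treated cells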
bCat nuc transl – beta-catenin nuclear translocation modulation | HeLa beta-catenin nuclear translocation, immunofluorescence imaging | nuclear translocation activity, % at 5 µM | hit rate 0.3% among 190,000;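 active = nuclear translocation activity above 50% at 5 µM, with a well cell count of 50 or more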;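 also: per-cell ratio of nuclear to cytoplasmic median beta-catenin stain intensity; plate controls were DMSO negative control for no effect and GSK-3 inhibitor IX positive control for full effect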
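System: Human HeLa cells, endogenous beta-catenin | Compound dosing: 5 µM primary, 0.02–20 µM confirmation | Timing: 24 h compound exposure at 37°C, 5% CO2 | Measured by: Fluorescence imaging of beta-catenin antibody stain plus DAPI | Read-out basis: % activation of per-cell nuclear versus cytoplasmic median beta-catenin signal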
CHOP inhibitor – CHOP inhibition in unfolded protein response | CHO-K1 CHOP-promoter luciferase, tunicamycin-induced, 15-18 h | inhibition, % at 10 µM | hit rate 3.8% among 220,000;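 active = compounds that reduced the stress-induced luciferase reporter signal by more than about 70% of percent inhibition, limit read from the data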;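 also: 0% = tunicamycin plus vehicle and 100% = wells without tunicamycin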
CHOP inh conf – confirmation of CHOP induction inhibitors | shares compounds with CHOP inhibitor | CHO-CHOP promoter luciferase reporter, tunicamycin-induced, luminescence | inhibition, % at 10 µM | hit rate 45% among 2,100;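 active = mean of three repeat readings of reporter signal inhibition above a set limit, cut at about 70% in these data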;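 also: 0% = tunicamycin plus vehicle and 100% = wells lacking tunicamycin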
The depositor's hits bear a star; i = inactive; / = not tested or not shown; + = active, no number. The list is not random: actives were taken first. Their share in the collection is about 12%.

SMILES | Dynein transport | MT stabilize HCS | L major viab | Autophagy HCS | bCat nuc transl | CHOP inhibitor | CHOP inh conf
NS(=O)(=O)c1ccc(NC(=O)COC(=O)c2cn(-c3ccccc3)nc2-c2ccccc2)cc1 | -0.44 | / | / | / | -1 | 97* | -1
Cc1cc(C(=O)Nc2ccccc2C(=O)N2CCCCC2)ccc1[N+](=O)[O-] | -0.76 | 2 | -2 | i | 0 | 11 | /
Cc1nn(C(C)(C)C)c(C)c1/C=N/OC(=O)Nc1ccc(Cl)cc1 | -0.18 | / | / | / | 0 | 99* | 117*
O=c1[nH]c(=O)n(C2CCCCCC2)c(O)c1C=NCc1ccc(F)cc1 | 0.78 | 5 | 16 | i | / | 107* | 41
COCCn1c(=NC(=O)/C=C/c2cccs2)sc2cc(NC(C)=O)ccc21 | -0.11 | 4 | 9 | i | 1 | 105* | 79*
COc1ccccc1-c1cc(C(F)(F)F)c(C#N)c(=O)[nH]1 | -0.22 | 2 | -2 | i | -2 | 5 | /
CC1CC(O)C(C)CN1 (stereo unspecified) | -0.79 | / | / | / | 0 | 22 | /
Cc1cc(Cl)ccc1OCC(=O)N[C@@H](Cc1ccccc1)c1nc2ccccc2[nH]1 | -0.056 | 1 | 5 | i | -2 | 108* | 115*
O/N=C(\c1ccc(Cl)cc1Cl)c1ncc(C(F)(F)F)cc1Cl | -0.75 | 2 | 2 | i | / | 107* | 111*
CC(C)(C)c1nnc(N/N=C/c2cc(Br)ccc2O)n(N)c1=O | -0.19 | 3 | 98* | i | 4 | 106* | 118*
COc1ccccc1NC(=O)c1c(Nc2ccccc2C)sc(C(=O)Nc2cccc(Cl)c2)c1N | 3 | 17 | 19 | i | 3 | 100* | 131*
O=C(N=c1ccn(-c2nc3ccccc3nc2NS(=O)(=O)c2ccc(Cl)cc2)cc1)c1cccs1 | 0.29 | / | / | / | -1 | 98* | -7
FC(F)(F)c1cccc(NC(=S)Nc2ccc(Cl)cc2Cl)c1 | -0.95 | 1 | 10 | i | 1 | 105* | 101*
CC(C)(C)n1nnnc1CN(Cc1ccc(F)cc1)Cc1ccco1 | -0.15 | 3 | 26 | i | -2 | 101* | 62
N#C/C(=C\c1ccc(F)cc1)c1nc(-c2ccco2)cs1 | 0.17 | 2 | -6 | i | -1 | 105* | -101
COc1ccc(C)cc1N(C(=O)c1ccccc1)c1nc2ccccc2s1 | 0.34 | 5 | 21 | i | 5 | -10 | /
Cc1cccc(/C=N\NC(=O)c2ccc(Cl)cc2)c1O | 1.1 | 2 | 72* | i | -1 | 98* | 17
COc1ccc(-c2cc(C3CCN(Cc4cccc(C(F)(F)F)c4)CC3)[nH]n2)cc1 | 0.026 | 3 | 68* | i | 2 | 106* | 104*
CCC1(c2ccc(F)cc2)NC(=O)N(CC(=O)Nc2ccc(-c3nc4ccc(C)cc4s3)cc2)C1=O (stereo unspecified) | -0.37 | 9 | 8 | i | 1 | 101* | 74*
CCCCS(=O)(=O)NC1=NCN(CCOC(=O)c2ccccc2)CN1 | -0.33 | 3 | -3 | i | / | / | /
Cc1cccc(C(=O)NNC(=O)c2cc3cc4ccccc4nc3s2)c1 | 0.32 | 2 | -5 | i | / | 103* | 6
CS(=O)(=O)N1CCN(c2ncnc3c2cnn3-c2ccccc2)CC1 | -0.53 | 1 | -7 | i | -2 | -12 | /
CCc1ccc(C2=C/C(=C/c3cccnc3)C(=O)O2)cc1 | -0.53 | 2 | 30 | i | 0 | 103* | -59
O=C(CSC1=NCCS1)N1CCCC1 | -1 | 3 | -5 | i | -5 | 27 | /
NC(=O)CC(NC(=O)Cc1cccc2ccccc12)c1ccc(NCc2ccc(F)cc2)c([N+](=O)[O-])c1 (stereo unspecified) | 0.38 | / | / | / | 1 | 105* | 108*
COc1ccc(C(=O)Nc2ccc3c4c(cccc24)CC3)cc1 | 0.46 | 1 | -2 | i | -1 | -8 | /
Nc1cccc(Nc2nc(OC(C(F)(F)F)C(F)(F)F)nc(OC(C(F)(F)F)C(F)(F)F)n2)c1 | 1.6 | 4 | 22 | i | 2 | 100* | 117*
